Results from ChEMBL document CHEMBL5316332 (J Med Chem, 2023).
Active and inactive are the calls of the source. The rule behind the calls is not given here.

Columns and labels:
[1] = molecular target: T1, TGF-beta receptor type-1 (Homo sapiens) (UniProt P36897); experiment: Inhibition of TGFBR1 (unknown origin) by LanthaScreen TR-FRET assay
T1 sequence (whole entry): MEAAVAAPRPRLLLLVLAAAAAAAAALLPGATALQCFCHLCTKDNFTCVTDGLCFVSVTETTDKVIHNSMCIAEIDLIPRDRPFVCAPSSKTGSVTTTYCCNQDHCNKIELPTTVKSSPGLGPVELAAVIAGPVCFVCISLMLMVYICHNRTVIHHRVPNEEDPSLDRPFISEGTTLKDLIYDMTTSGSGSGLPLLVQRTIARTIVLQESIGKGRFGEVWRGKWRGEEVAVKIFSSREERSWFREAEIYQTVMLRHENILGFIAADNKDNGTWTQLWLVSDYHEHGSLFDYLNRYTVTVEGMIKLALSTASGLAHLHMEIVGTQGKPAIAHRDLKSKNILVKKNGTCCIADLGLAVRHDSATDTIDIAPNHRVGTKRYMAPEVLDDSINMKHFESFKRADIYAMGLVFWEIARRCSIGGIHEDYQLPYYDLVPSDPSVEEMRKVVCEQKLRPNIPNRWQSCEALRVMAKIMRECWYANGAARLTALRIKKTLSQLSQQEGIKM
Method in brief: (§1)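 Outsourced SelectScreen profiling using a LanthaScreen TR-FRET binding format, in which a tight-binding tracer is displaced from the kinase.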

HEK293T = experiment: Inhibition of BMP signalling pathway in BMP2-stimulated human HEK293T cells assessed as decrease in SMAD1 phosphorylation at 25 uM preincubated for 30 mins followed by BMP2 stimulation and measured after 15 mins by Western blot analysis; assay type: cell-based; conditions: time 45.0 min
Method in brief: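 HEK293T cells, 3 × 10^5 per well, starved overnight in DMEM with 2 mM glycine and 2% heat-inactivated FBS. Pretreated 30 min with inhibitor, then 5 ng/mL BMP2 for 15 min. Lysed in M-PER with protease inhibitors. Western blot for pSMAD1/5, SMAD1, SMAD5 and GAPDH, quantified by densitometry.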

HUVEC [2] = experiment: Inhibition of BMP signalling pathway in BMP9-stimulated human HUVEC cells assessed as decrease in SMAD1 phosphorylation at 25 uM preincubated for 30 mins followed by BMP2 stimulation and measured after 15 mins by Western blot analysis; assay type: cell-based; conditions: time 45.0 min
Method in brief: (§2)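 HUVECs, about 3 × 10^5 per well, starved overnight in Kaighn's F-12 with 0.5% FBS and 30 μg/mL endothelial cell growth supplement. Pretreated 30 min with inhibitor, then stimulated with 0.5 ng/mL BMP9. Lysed in M-PER with protease and phosphatase inhibitors. Western blot for pSMAD1/5, SMAD1 and SMAD5, quantified by densitometry.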

HUVEC [3] = experiment: Inhibition of BMP signalling pathway in BMP9-stimulated human HUVEC cells assessed as decrease in SMAD5 phosphorylation at 25 uM preincubated for 30 mins followed by BMP2 stimulation and measured after 15 mins by Western blot analysis; assay type: cell-based; conditions: time 45.0 min; method in brief: as §2
Activin receptor type-1 = molecular target: T2, Activin receptor type-1 (Homo sapiens, UniProt Q04771); experiment: Inhibition of ACVR1 (unknown origin) by LanthaScreen TR-FRET assay; method in brief: as §1
T2 sequence (Q04771 whole entry): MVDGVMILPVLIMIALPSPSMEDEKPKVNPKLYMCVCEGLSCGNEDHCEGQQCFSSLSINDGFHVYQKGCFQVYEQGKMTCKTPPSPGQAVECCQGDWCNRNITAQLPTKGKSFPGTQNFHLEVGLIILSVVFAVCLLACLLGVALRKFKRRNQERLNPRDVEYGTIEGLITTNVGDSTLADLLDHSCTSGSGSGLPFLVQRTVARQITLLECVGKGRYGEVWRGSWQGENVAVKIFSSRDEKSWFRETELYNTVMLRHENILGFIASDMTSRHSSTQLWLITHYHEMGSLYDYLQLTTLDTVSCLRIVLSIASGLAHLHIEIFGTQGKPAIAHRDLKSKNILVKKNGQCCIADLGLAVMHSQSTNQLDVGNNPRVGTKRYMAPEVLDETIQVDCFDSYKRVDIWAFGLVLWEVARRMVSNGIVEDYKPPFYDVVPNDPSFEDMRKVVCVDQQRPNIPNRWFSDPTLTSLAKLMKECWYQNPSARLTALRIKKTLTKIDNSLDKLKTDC

[4] = molecular target: Activin receptor type-1-like (Homo sapiens, UniProt P37023); experiment: Inhibition of ACVRL1 (unknown origin) by LanthaScreen TR-FRET assay; method in brief: as §1
[5] = molecular target: T3, Bone morphogenetic protein receptor type-2 (Homo sapiens) (UniProt Q13873); experiment: Binding affinity to recombinant C-terminal 6His-tagged human BMPR2 (188 to 517 residues) expressed in Escherichia coli Rosetta assessed as change in melting temperature at 50 uM by SYPRO Orange dye based thermal shift assay
T3 sequence (whole entry): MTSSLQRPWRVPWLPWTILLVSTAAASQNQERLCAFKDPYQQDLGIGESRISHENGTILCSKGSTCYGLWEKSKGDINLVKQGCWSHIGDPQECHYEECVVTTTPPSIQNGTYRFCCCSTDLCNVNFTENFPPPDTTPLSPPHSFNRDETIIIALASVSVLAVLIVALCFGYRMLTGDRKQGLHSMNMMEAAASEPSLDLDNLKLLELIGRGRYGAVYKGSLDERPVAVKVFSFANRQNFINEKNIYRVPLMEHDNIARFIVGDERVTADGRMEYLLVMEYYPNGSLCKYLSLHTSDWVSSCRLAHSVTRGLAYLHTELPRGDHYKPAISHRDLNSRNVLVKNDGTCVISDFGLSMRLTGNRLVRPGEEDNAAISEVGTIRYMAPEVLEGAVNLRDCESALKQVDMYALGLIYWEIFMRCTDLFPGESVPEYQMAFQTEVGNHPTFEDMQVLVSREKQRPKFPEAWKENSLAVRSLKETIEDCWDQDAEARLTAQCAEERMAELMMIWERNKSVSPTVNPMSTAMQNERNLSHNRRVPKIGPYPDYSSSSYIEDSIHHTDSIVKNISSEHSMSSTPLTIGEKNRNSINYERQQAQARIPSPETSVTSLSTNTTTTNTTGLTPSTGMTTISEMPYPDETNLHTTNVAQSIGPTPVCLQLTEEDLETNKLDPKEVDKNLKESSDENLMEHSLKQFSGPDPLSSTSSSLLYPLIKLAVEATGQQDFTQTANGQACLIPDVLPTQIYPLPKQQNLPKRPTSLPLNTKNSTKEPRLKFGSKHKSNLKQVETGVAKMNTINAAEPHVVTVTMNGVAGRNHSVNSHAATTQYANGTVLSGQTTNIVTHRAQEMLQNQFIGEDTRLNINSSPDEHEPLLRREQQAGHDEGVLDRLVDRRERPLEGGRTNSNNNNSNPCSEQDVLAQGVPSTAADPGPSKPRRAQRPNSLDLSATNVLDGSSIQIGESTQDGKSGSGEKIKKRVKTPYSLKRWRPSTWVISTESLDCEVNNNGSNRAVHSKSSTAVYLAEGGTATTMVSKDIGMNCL
Method in brief: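 BMPR2 kinase domain-His (purified by IMAC, anion exchange and size exclusion) at 1 μg per 10 μL reaction in 50 mM Tris–HCl pH 7.5, 150 mM NaCl with SYPRO Orange 5×. Compound at 50 μM. Scanned 20 to 95 °C with fluorescence read every 10 s. Tm from the melt curve; averages of three technical replicates.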

Activin receptor type-1-like, sequence (P37023 whole entry, the tested form may be a part): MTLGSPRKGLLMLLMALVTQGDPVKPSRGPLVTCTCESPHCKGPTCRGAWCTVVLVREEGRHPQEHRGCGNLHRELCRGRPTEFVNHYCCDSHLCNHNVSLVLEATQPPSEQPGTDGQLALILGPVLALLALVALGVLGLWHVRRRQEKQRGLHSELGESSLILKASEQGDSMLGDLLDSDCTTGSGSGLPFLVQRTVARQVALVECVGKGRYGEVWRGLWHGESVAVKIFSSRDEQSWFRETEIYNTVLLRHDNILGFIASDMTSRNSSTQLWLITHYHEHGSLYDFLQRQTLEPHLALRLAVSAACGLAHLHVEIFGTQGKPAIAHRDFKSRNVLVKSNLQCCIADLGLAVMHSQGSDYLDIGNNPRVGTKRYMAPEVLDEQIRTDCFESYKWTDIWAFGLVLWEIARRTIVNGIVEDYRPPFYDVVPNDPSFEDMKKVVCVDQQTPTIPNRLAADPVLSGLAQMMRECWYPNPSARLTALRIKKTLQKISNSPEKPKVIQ

| inhibition [1] | IC50 (Activin receptor type-1) [µM] | IC50 [4] [µM] | ΔTm [5] [°C] | Compound | inhibition (HEK293T) | inhibition (HUVEC [2]) | inhibition (HUVEC [3]) |
| --- | --- | --- | --- | --- | --- | --- | --- |
| inactive |  |  |  | COc1cnc(Nc2cccc(S(N)(=O)=O)c2)nc1N1CCN(c2ccccc2)C(=O)C1 | Active | Active | Active |
|  | 0.251 | 0.267 | 15.7 | CNC(=O)[C@@H]1CC[C@@H](n2c(-c3ccc4cnccc4c3)nc3ccc(C(=O)NCc4cccc(C(N)=O)c4)cc32)C1 |  |  |  |
|  | 0.124 | 0.131 |  | NC(=O)c1cccc(CNC(=O)c2ccc3nc(-c4ccc5cnccc5c4)n(C4CCCC4)c3c2)c1 | Active | Active | Active |
| inactive | > 1 |  | 13.9 | CNC(=O)CCc1ccc(C(=O)NCc2cccc(N3CCN(c4nc(Nc5cccc(S(N)(=O)=O)c5)ncc4OC)CC3)c2)cc1 |  |  |  |
